Data from ChEMBL document CHEMBL1156597, “Structure-activity relationship of kahalalide F synthetic analogues” (J Med Chem, 2008).

Experiments:
[1] = tested on: PANC-1; test: Cytotoxicity against human PANC1 cells after 48 hrs by SRB assay; assay type: functional; details: PANC-1, 48 h; for CC50: read-out: LC50 (the source's name)
Summary of the method: (§1)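 Cells grown in RPMI 1640 with 10% FBS and penicillin/streptomycin at 37 °C and 5% CO₂, trypsinized, then seeded at 5 × 10³/well. After 18 h drug-free attachment, samples in DMSO/EtOH/PBS (0.5:0.5:99) were added for 48 h continuous exposure. Cells were fixed with cold TCA (1 h, 4 °C) and stained with SRB (10 min). Tris-solubilized stain read at 490 nm. Triplicate wells, mean ± SD; GI₅₀ derived.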

[2] = tested on: LoVo; test: Cytotoxicity against human doxorubicin resistant LoVo cells after 48 hrs by SRB assay; assay type: functional; details: for CC50: read-out: LC50 (the source's name); summary of the method: as §1
[3] = Cytotoxicity against human IGROV cells after 48 hrs by SRB assay; assay type: functional; details: for CC50: read-out: LC50 (the source's name); summary of the method: as §1
[4] = Cytotoxicity against human HeLa-APL cells after 48 hrs by SRB assay; assay type: functional; summary of the method: as §1
[5] = tested on: SK-BR-3; test: Cytotoxicity against human SKBR3 cells after 48 hrs by SRB assay; assay type: functional; details: SK-BR-3, 48 h; for CC50: read-out: LC50 (the source's name); summary of the method: as §1
[6] = tested on: DU-145; test: Cytotoxicity against human DU145 cells after 48 hrs by SRB assay; assay type: functional, cell-based; details: Homo sapiens, DU-145, 48 h; for CC50: read-out: LC50 (the source's name); summary of the method: as §1
[7] = Cytotoxicity against human IGROV-ET cells after 48 hrs by SRB assay; assay type: functional; details: for CC50: read-out: LC50 (the source's name); summary of the method: as §1
[8] = tested on: K562; test: Cytotoxicity against human K562 cells after 48 hrs by SRB assay; assay type: functional; details: K562, 48 h; for CC50: read-out: LC50 (the source's name); summary of the method: as §1
[9] = tested on: A549; test: Cytotoxicity against human A549 cells after 48 hrs by SRB assay; assay type: functional, cell-based; details: Homo sapiens, A549, 48 h; summary of the method: as §1
[10] = tested on: HeLa; test: Cytotoxicity against human HeLa cells after 48 hrs by SRB assay; assay type: functional; details: for CC50: read-out: LC50 (the source's name); summary of the method: as §1
[11] = tested on: HT-29; test: Cytotoxicity against human HT29 cells after 48 hrs by SRB assay; assay type: functional, cell-based; details: Homo sapiens, HT-29, 48 h; for CC50: read-out: LC50 (the source's name); summary of the method: as §1
[12] = tested on: LoVo; test: Cytotoxicity against human LoVo cells after 48 hrs by SRB assay; assay type: functional; details: for CC50: read-out: LC50 (the source's name)
[13] = tested on: SK-MEL-28; test: Cytotoxicity against human SK-MEL-28 cells after 48 hrs by SRB assay; assay type: functional, cell-based; details: Homo sapiens, SK-MEL-28, 48 h; for CC50: read-out: LC50 (the source's name); summary of the method: as §1

`C/C=C1\NC(=O)[C@H](Cc2ccccc2)N(C)C(=O)[C@@H](C(C)C)NC(=O)[C@@H]([C@H](C)CC)NC(=O)[C@H](NC(=O)[C@H](NC(=O)[C@H](CCCN)NC(=O)[C@H]2CCCN2C(=O)[C@H](NC(=O)[C@@H](NC(=O)[C@@H](NC(=O)[C@H](NC(=O)CC[C@@H](C)CC)C(C)C)[C@@H](C)O)C(C)C)C(C)C)[C@H](C)CC)[C@H](C)OC(=O)[C@H](C(C)C)NC1=O` gave a GI50 [1] of 1920 nM, a TGI [1] of 2100 nM and a CC50 [1] of 2000 nM. It also gave a GI50 [2] of 318 nM, a TGI [2] of 311 nM and a CC50 [2] of 305 nM. For the same compound, the GI50 [3] was 596 nM, the GI50 ([3]; read-out: GI50) was 862 nM and the CC50 [3] was 493 nM. For the same compound, the GI50 [4] was 1110 nM, the LC50 (concentration giving 50% net cell kill) [4] was 936 nM and the TGI [4] was 1020 nM. The TGI [5] was 286 nM, the GI50 ([5]; read-out: GI50) was 324 nM and the CC50 [5] was 76.8 nM. The TGI [6] was 1130 nM, the GI50 ([6]; read-out: GI50) was 1230 nM and the CC50 [6] was 1030 nM. The GI50 [7] was 642 nM, the GI50 ([7]; read-out: GI50) was 999 nM and the CC50 [7] was 451 nM. For the same compound, the GI50 [8] was 2140 nM, the TGI [8] was 1730 nM and the CC50 [8] was 1410 nM. For the same compound, the LC50 [9] was 999 nM, the TGI [9] was 1130 nM and the GI50 ([9]; read-out: GI50) was 1300 nM. It also gave a GI50 [10] of 528 nM, a TGI [10] of 766 nM and a CC50 [10] of 781 nM. The GI50 [11] was 274 nM, the TGI [11] was 236 nM and the CC50 [11] was 220 nM. For the same compound, the GI50 [12] was 386 nM, the TGI [12] was 431 nM and the CC50 [12] was 486 nM. It also gave a TGI [13] of 1270 nM, a GI50 ([13]; read-out: GI50) of 1350 nM and a CC50 [13] of 1190 nM.
Work on `C/C=C1\NC(=O)[C@H](Cc2cccc(Cl)c2)NC(=O)[C@@H](C(C)C)NC(=O)[C@@H]([C@H](C)CC)NC(=O)[C@H](NC(=O)[C@H](NC(=O)[C@H](CCCN)NC(=O)[C@H]2CCCN2C(=O)[C@H](NC(=O)[C@@H](NC(=O)[C@@H](NC(=O)[C@H](NC(=O)CCCC(C)C)C(C)C)[C@@H](C)O)C(C)C)C(C)C)[C@H](C)CC)[C@H](C)OC(=O)[C@H](C(C)C)NC1=O` yielded a GI50 [1] of 869 nM, a TGI [1] of 1700 nM and a CC50 [1] of 1700 nM. The GI50 [2] was 40.8 nM, the TGI [2] was 35.7 nM and the CC50 [2] was 340 nM. The GI50 [3] was 44.7 nM, the GI50 ([3]; read-out: GI50) was 41 nM and the CC50 [3] was 48.5 nM. The GI50 [4] was 191 nM, the LC50 (concentration giving 50% net cell kill) [4] was 275 nM and the TGI [4] was 172 nM. For the same compound, the GI50 [5] was 41.9 nM, the GI50 ([5]; read-out: GI50) was 49.6 nM and the CC50 [5] was 48.3 nM. The GI50 [6] was 173 nM, the GI50 ([6]; read-out: GI50) was 100 nM and the CC50 [6] was 305 nM. For the same compound, the TGI [7] was 97 nM, the GI50 ([7]; read-out: GI50) was 71.2 nM and the CC50 [7] was 163 nM. For the same compound, the GI50 [8] was 867 nM, the TGI [8] was 1220 nM and the CC50 [8] was 1730 nM. For the same compound, the GI50 [9] was 429 nM, the LC50 [9] was 911 nM and the GI50 ([9]; read-out: GI50) was 194 nM. It also gave a GI50 [10] of 98.3 nM, a TGI [10] of 131 nM and a CC50 [10] of 256 nM. For the same compound, the GI50 [11] was 40.2 nM, the TGI [11] was 42.5 nM and the CC50 [11] was 153 nM. It also gave a GI50 [12] of 18.5 nM, a TGI [12] of 27.9 nM and a CC50 [12] of 69.1 nM. The GI50 [13] was 313 nM, the GI50 ([13]; read-out: GI50) was 183 nM and the CC50 [13] was 738 nM.
Compound `C/C=C1\NC(=O)[C@H](c2ccccc2)NC(=O)[C@@H](C(C)C)NC(=O)[C@@H]([C@H](C)CC)NC(=O)[C@H](NC(=O)[C@H](NC(=O)[C@H](CCCN)NC(=O)[C@H]2CCCN2C(=O)[C@H](NC(=O)[C@@H](NC(=O)[C@@H](NC(=O)[C@H](NC(=O)CCCC(C)C)C(C)C)[C@@H](C)O)C(C)C)C(C)C)[C@H](C)CC)[C@H](C)OC(=O)[C@H](C(C)C)NC1=O` has a GI50 [1] of 1660 nM, a TGI [1] of 1660 nM and a CC50 [1] of 1660 nM. For the same compound, the GI50 [2] was 409 nM, the CC50 [2] was 333 nM and the GI50 [3] was 720 nM. The GI50 ([3]; read-out: GI50) was 503 nM, the CC50 [3] was 498 nM and the LC50 (concentration giving 50% net cell kill) [4] was 912 nM. It also gave a TGI [5] of 386 nM, a GI50 ([5]; read-out: GI50) of 438 nM and a CC50 [5] of 360 nM. The GI50 [6] was 872 nM, the GI50 ([6]; read-out: GI50) was 872 nM and the CC50 [6] was 872 nM. The GI50 [7] was 797 nM, the GI50 ([7]; read-out: GI50) was 806 nM and the CC50 [7] was 536 nM. The GI50 [8] was 1810 nM, the TGI [8] was 1810 nM and the CC50 [8] was 1810 nM. For the same compound, the LC50 [9] was 1090 nM, the TGI [9] was 1090 nM and the GI50 ([9]; read-out: GI50) was 1090 nM. The CC50 [10] was 903 nM, the CC50 [11] was 416 nM and the GI50 [12] was 417 nM. The TGI [12] was 533 nM, the CC50 [12] was 341 nM and the TGI [13] was 1110 nM. The GI50 ([13]; read-out: GI50) was 1110 nM and the CC50 [13] was 1110 nM.
